Bioassay records from PubChem.
TAAR1 antag: human TAAR1 antagonists, primary screen, Fluo-8 calcium fluorescence, CHO RD-HGA16 cells | Trace amine-associated receptor 1 (Homo sapiens), Q96RJ0 | antagonist | inhibition, % at 3 µM | actives 1.5% (n = 360,000) | AID 624466, 2012;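 active = inhibition above a per-plate cutoff, the mean inhibition of test compounds on that plate plus 3 SD, cut at about 49% in these data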;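 note: 0% = DMSO plus EC80 beta-PEA response and 100% = DMSO alone without agonist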
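Assay system: RD-HGA16 CHO cells with stable hTAAR1 and Gα16 / Reagent: EC80 β-phenethylamine stimulus / Doses: 3 µM, single point / Timing: dye loading 75 min at 37 °C, then 30 min room temperature / Measured by: Fluo-8 intracellular calcium dye fluorescence, real-time kinetic reads / Controls: vehicle wells and EC80 agonist wells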
OX1R antag-1: OX1R (HCRTR1) antagonists, primary screen, fluorescence, CHO/OX1R cells, Fluo-8 calcium, orexin A | Orexin/Hypocretin receptor type 1 (Homo sapiens), O43613 | Fluo-8 calcium fluorescence | inhibition, % at 5 µM | actives 0.43% (n = 330,000) | AID 434989, 2010;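 active = inhibition above its plate's threshold, mean inhibition of all tested compounds on the plate plus 3 SD, cut at about 37% in these data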;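 note: 0% = orexin A challenge wells and 100% = SB-334867-A antagonist wells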
Target sequence (O43613 whole entry, looked up): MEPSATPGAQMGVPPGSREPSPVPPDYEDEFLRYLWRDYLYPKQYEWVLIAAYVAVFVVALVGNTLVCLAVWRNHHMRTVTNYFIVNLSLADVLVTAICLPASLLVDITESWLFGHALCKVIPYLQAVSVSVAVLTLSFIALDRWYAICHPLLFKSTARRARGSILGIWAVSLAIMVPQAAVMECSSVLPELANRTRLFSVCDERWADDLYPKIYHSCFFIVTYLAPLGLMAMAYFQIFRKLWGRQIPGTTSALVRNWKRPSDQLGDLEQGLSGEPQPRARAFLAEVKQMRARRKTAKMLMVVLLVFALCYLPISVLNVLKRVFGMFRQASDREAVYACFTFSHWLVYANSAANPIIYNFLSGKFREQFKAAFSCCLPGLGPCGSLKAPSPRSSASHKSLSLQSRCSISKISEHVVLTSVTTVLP
OX1R antag-2: antagonists of human orexin 1 receptor (OX1R); actives 1.8% (n = 330,000); AID 485270, 2010; Orexin/Hypocretin receptor type 1 (Homo sapiens), O43613; OX1R-expressing cells, FRET antagonist read-out; inhibition, % at 6.6 µM; in the data active = inhibition mostly above about 38%, no sharp cut-off; inactive = mostly below about 40%;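 note: 0% = agonist challenge alone and 100% = reference antagonist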
GalR3 antagonist: GalR3 antagonists in HEK293 cells, primary screen, cell-based, fluorescence readout; Galanin receptor type 3 (Homo sapiens), O60755; HEK293 GalR3-CNG cAMP membrane potential fluorescence; galR3 body fused to GalR1 C-terminus; inhibition, % at 3 µM; actives 0.44% (n = 360,000);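 active = inhibition above the screen-wide average plus 3 SD, cut at about 13% in these data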;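 note: forskolin and galanin both at EC90 stimulate the cells; cAMP rise reported by CNG channel membrane potential dye signal; 0% = forskolin plus galanin with DMSO and 100% = forskolin alone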
Target sequence (O60755 1-299 limits assumed): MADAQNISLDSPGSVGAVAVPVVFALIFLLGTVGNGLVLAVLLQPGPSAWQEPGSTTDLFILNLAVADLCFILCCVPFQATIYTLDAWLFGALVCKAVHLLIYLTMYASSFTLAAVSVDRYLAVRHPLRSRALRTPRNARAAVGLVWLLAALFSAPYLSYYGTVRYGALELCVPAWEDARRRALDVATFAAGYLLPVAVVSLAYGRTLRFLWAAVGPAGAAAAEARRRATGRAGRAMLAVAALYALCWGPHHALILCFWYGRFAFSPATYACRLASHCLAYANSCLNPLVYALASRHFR
TAAR1 agonist: human TAAR1 agonists, primary screen, Fluo-8 calcium fluorescence, CHO RD-HGA16 cells. vehicle wells 0%, saturating PEA agonist 100%. activation, % at 3 µM. actives 0.99% (n = 360,000). AID 624467, 2012;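 active = activation above the mean activation of all test compounds in the run plus 3 SD, cut at about 38% in these data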
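Benchmarks: low control DMSO, high control PEA (EC100); System: CHO RD-HGA16 cells carrying human TAAR1 plus Gα16; Detection: Fluo-8 fluorescence, 5 s baseline then 140 s kinetic read; Schedule: 17-24 h plating, Fluo-8 75 min 37 °C, 30 min RT; Read-out basis: % activation from peak over basal fluorescence ratio, DMSO-to-PEA scaled.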
CHO parental Ca: ATP-evoked calcium signal inhibitors, parental CHO, primary screen, counter-screen for OX1R antagonist project, cell-based, fluorescence, Fluo-8 calcium dye; parental CHO-K1, ATP-induced calcium, Fluo-8 fluorescence; inhibition, % at 5.6 µM; actives 0.63% (n = 330,000);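 active = inhibition above that plate's mean sample inhibition plus 3 SD, cut at about 26% in these data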;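 note: 0% = ATP-challenged DMSO wells and 100% = DMSO wells without ATP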
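material = parental CHO cells | also added = ATP as calcium-mobilizing challenge | dosing = single point at 5.6 µM | detection = intracellular calcium via Fluo-8 no-wash fluorescent dye | read-out = % inhibition | benchmarks = low control ATP plus DMSO, high control DMSO only | repeats = one well per compound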
GalR3 antag conf: GalR3 antagonist hit confirmation, cell-based, fluorescence, triplicate; AID 652245, 2013; inhibition, % at 3 µM; shares compounds with GalR3 antagonist; actives 59% (n = 1,600); HEK293 GalR3 CNG cAMP biosensor, membrane potential fluorescence; galR3 fused to GalR1 carboxy tail; challenged with forskolin and galanin at EC90;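 active = inhibition above the primary screen's cutoff, the mean inhibition of all screened compounds plus 3 SD, cut at about 13% in these data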;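 note: 0% = forskolin plus galanin and 100% = forskolin alone with DMSO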
CNG parental: nonspecific cAMP agonists in parental HEK-CNG cells, counter-screen for GalR3 antagonist project, cell-based, fluorescence, high throughput; HEK293-CNG parental cells, cAMP membrane potential fluorescence; normalised: DMSO wells 0%, forskolin wells 100%; activation, % at 3 µM; actives 10% (n = 1,600); AID 652268, 2013; shares compounds with GalR3 antagonist; in the data active = activation above about 1.3%
* marks the source's active call; other numbers are inactive results; x = no result shown. A selection: hits, their analogues and other compounds. The true share with any hit is near 4.3%.

SMILES | TAAR1 antag | OX1R antag-1 | OX1R antag-2 | GalR3 antagonist | TAAR1 agonist | CHO parental Ca | GalR3 antag conf | CNG parental
COc1ccc(CCNC(=O)CC(C)S(=O)(=O)c2ccc3c(c2)NC(=O)CO3)cc1OC (configuration not stated) | -7 | -25 | 12 | -7 | 0 | -18 | x | x
COc1ccc(-c2csc(C(O)c3ccc(F)cc3)n2)cn1 (configuration not stated) | -19 | x | x | -7 | 2 | x | x | x
CCCCC(=O)N/N=C/c1ccc(N2CCOCC2)c([N+](=O)[O-])c1 | 9 | 0 | 28 | 14* | 1 | -2 | 11 | 0
CC1(CSc2ccccc2)CC(=O)N1 (configuration not stated) | 0 | x | x | 21* | 1 | x | 29* | 0
CN(C)c1ncc(S(=O)(=O)c2ccc(Cl)cc2)c(-c2ccc(Cl)cc2Cl)n1 | -4 | -15 | 11 | -8 | -1 | -3 | x | x
Cc1ccc(NC(=O)CSc2ncnc3ccccc23)cc1S(=O)(=O)N1CCCCC1 | 38 | -7 | 15 | 85* | 5 | 38 | 104* | -1
CC1=C(C(=O)N(C)C)CC(CC(=O)NCCCCc2ccccc2)C(=O)N1Cc1ccccc1 (configuration not stated) | -14 | x | x | -4 | 1 | x | x | x
Cc1ccc(NC(=O)COC(=O)C2COc3ccccc3O2)cc1 (configuration not stated) | 5 | -1 | -1 | 2 | 6 | -1 | x | x
O=C(COc1ccc(Cl)cc1Cl)N1CCNC1=O | -21 | -12 | -1 | 2 | 1 | -4 | x | x
COc1ccc(-c2c[n+]3c(n2-c2ccc(C)cc2)CCCCC3)cc1 | -4 | -16 | 22 | 71* | 0 | 1 | 92* | 0
CC1(C)Oc2ccc3ccc(=O)oc3c2C(/C=N/O)=C1Cl | -3 | -1 | 6 | -1 | 1 | -3 | x | x
N#Cc1ccccc1S(=O)(=O)N1CCN(C(=O)c2cc3c(s2)CCC3)CC1 | -7 | x | x | 0 | 3 | x | x | x
O=C(N[C@@H](Cc1cccnc1)C(=O)N1CCC[C@H]1C(=O)NC1CCCC1)c1ccc(Cl)c(Cl)c1 | -16 | x | x | -4 | 2 | x | x | x
N#C/C(N=Nc1ccccc1O)=N\Nc1ccccc1O | 66* | 12 | 22 | 61* | 3 | 26 | 84* | -2
CC(C)C(=O)NCCc1nc(-c2ccccc2)no1 | 5 | 5 | 3 | x | 2 | 7 | 1 | 0
CC(=O)Nc1cccc(NC=C(C#N)C#N)c1 | -1 | -19 | 15 | 15* | 0 | 1 | -5 | 0
C/C(O)=c1/c(=O)nc2cccc3c2=c1c1ccccc1c3=O | 1 | x | x | 19* | 5 | x | 14* | 0
CCC(CC)C(=O)Nc1ccc([N+](=O)[O-])cn1 | -4 | -16 | 19 | 16* | -1 | -6 | 24* | 1
CCOC(=O)c1cc[n+](CC(=O)c2ccc(F)cc2)cc1 | -19 | -15 | 13 | 15* | 3 | -13 | 3 | 0
COc1cc(-c2ccc(=O)[nH]n2)ccc1OC(F)F | -12 | 4 | 27 | 16* | 0 | -6 | 34* | 0
Cc1[nH]nc(NCCO)c1[N+](=O)[O-] | -9 | -8 | 11 | x | 2 | -14 | 69* | -1
CO[C@@H]1[C@H](O)CC[C@]2(O)CN(c3ccccc3)[C@](C)([C@H](O)CC=C(C)C)[C@@H]12 | -29 | x | x | -1 | 6 | x | x | x
Cc1ccc(CNC(=O)[C@H]2O[C@@H](n3cnc4c(N)ncnc43)[C@H](O)[C@@H]2O)o1 | -17 | x | x | 81* | 2 | x | 78* | 0
Cc1nnc(NC(=O)C(C)Sc2nnc(CCNC(=O)c3ccccc3F)n2C)s1 (configuration not stated) | -3 | -8 | 7 | 13* | 2 | -6 | 5 | 0
CCNc1nc(CN2CCCCC2)nc2scc(-c3ccccc3)c12 | 9 | -20 | 12 | 19* | 1 | -15 | 22* | 5.7*
SMILES | TAAR1 antag | OX1R antag-1 | OX1R antag-2 | GalR3 antagonist | TAAR1 agonist | CHO parental Ca | GalR3 antag conf | CNG parental
Cc1ccc(N2C(=O)c3ccccc3NC2C(C)Cc2ccc3c(c2)OCO3)cc1 (configuration not stated) | 43 | -3 | 10 | 39* | 7 | 7 | 48* | 0
COc1cc(C)c(Br)cc1S(=O)(=O)NCc1ccncc1 | 4 | 10 | 11 | 39* | 5 | 14 | 58* | 0
CC(C)c1[nH]nc2c1C(c1cccc(C(F)(F)F)c1)N(Cc1ccccc1)C2=O (configuration not stated) | -19 | x | x | -2 | 6 | x | x | x
CC(Nc1ncnc2sccc12)c1ccccc1 (configuration not stated) | 14 | 12 | 36 | 94* | 5 | 42* | 105* | 0
COc1ccccc1OCC(=O)N(Cc1nc(-c2ccc(Cl)cc2)no1)C(C)C | 3 | -24 | 21 | 2 | -2 | -12 | x | x
Nc1ncnc2c1ncn2[C@@H]1O[C@H](C(=O)N[C@H]2c3ccccc3C[C@H]2O)[C@@H](O)[C@H]1O | -5 | x | x | 20* | 1 | x | 31* | 1.3*
COc1ccc(C2CCN(CC(=O)N(C)C)CC2O)cc1 (configuration not stated) | 2 | -3 | 12 | -3 | 2 | -2 | x | x
O=NN(CCCl)C(=O)NCC1=C[N+](=O)CC=C1 | -23 | x | x | -4 | 3 | x | x | x
Cc1cccc(-n2c(SCC(=O)N3CC(=O)Nc4ccccc43)nc3ccccc3c2=O)c1 | 8 | -4 | 32 | 15* | 20 | -18 | 3 | 1
COc1ccc(CC(=O)Nc2ccncc2Cl)cc1 | -9 | 18 | 30 | 63* | 3 | 35* | 49* | 0
CCOc1cc(N2CCOCC2)c(OCC)cc1NC(=O)c1cc(S(=O)(=O)N2CCOCC2)ccc1C | 1 | 0 | 16 | -3 | 2 | -18 | x | x
